Data taken from ChEMBL document CHEMBL1146840, “Syntheses and radical scavenging activities of resveratrol derivatives” (Bioorg Med Chem Lett, 2004).
pIC50: −log10 of the molar value.

How the values were obtained:
[1] = Free radical scavenging activity of DPPH relative to resveratrol was determined
Summary of the method: (§1)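 Ethanolic DPPH (1.01×10^-4 M) plus sample (1:9 by volume), 30 min at room temperature, absorbance at 518 nm, decrease versus control. Triplicate, repeated at least three times. The relative value is the IC50 of resveratrol divided by the IC50 of the test compound.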

[2] = Free radical scavenging activity of DPPH was determined
Summary of the method: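 DPPH bleaching assay: sample solution mixed 1:9 with ethanolic DPPH (1.01×10^-4 M), kept 30 min at room temperature, then A518 read and remaining DPPH calculated. Triplicate, repeated at least three times.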

[3] = Free radical scavenging activity of DPPH expressed as percent polyphenol
[4] = Free radical scavenging activity of DPPH was determined; value taken from reference 11
[5] = Half life of the radiolabeled compound was determined; format: ADME
[6] = Free radical scavenging activity of DPPH w.r.t. resveratrol was determined; summary of the method: as §1

| Compound | Relative IC50 [1] | pIC50 [2] | Activity [3] [%] | pIC50 [4] | T1/2 [5] [h] | Relative IC50 [6] |
| --- | --- | --- | --- | --- | --- | --- |
| Oc1cc(O)cc(/C=C/c2ccc(O)c(I)c2)c1 | 1.68 | 4.13 | 88 |  |  |  |
| Oc1cc(O)cc(/C=C/c2ccc(O)c(O)c2)c1 [PICEATANNOL] | 2.55 |  |  | 4.54 |  |  |
| Oc1ccc(/C=C/c2cc(O)c(I)c(O)c2)cc1 | 1.75 | 4.15 | 72 |  |  |  |
| [18FH] [F-18] |  |  |  |  | 1.83 |  |
| COc1cc(/C=C/c2ccc(O)c(CCF)c2)cc(OC)c1 | 1.77 | 4.16 | 50.4 |  |  |  |
| Oc1cc(O)cc(/C=C/c2ccc(O)c(CCF)c2)c1 | 2.6 | 4.32 | 95.6 |  |  |  |
| Oc1cc(O)c2c(c1)O[C@H](c1ccc(O)c(O)c1)[C@@H](O)C2 [CIANIDANOL] | 3.66 |  |  | 4.69 |  |  |
| Oc1ccc(/C=C/c2cc(O)cc(O)c2)cc1 [RESVERATROL] |  | 3.91 | 100 | 4.13 |  | 1 |
| Oc1cc(O)cc(/C=C/c2ccc(O)c(Br)c2)c1 | 2.41 | 4.29 | 98 |  |  |  |
| COc1ccc(/C=C/c2cc(OC)cc(OC)c2Br)cc1 |  |  | 26.6 |  |  |  |
| OC[C@H]1O[C@@H](Oc2cc(O)cc(/C=C/c3ccc(O)cc3)c2)[C@H](O)[C@@H](O)[C@@H]1O [PICEID] | 0.37 |  |  | 3.70 |  |  |
| OC[C@H]1O[C@@H](Oc2cc(O)cc(/C=C/c3ccc(O)c(O)c3)c2)[C@H](O)[C@@H](O)[C@@H]1O | 2.42 |  |  | 4.51 |  |  |
| Oc1ccc(/C=C/c2cc(O)cc(O)c2Br)cc1 | 3.43 | 4.44 | 85.8 |  |  |  |
| Oc1cc(O)c2c(c1)O[C@H](c1ccc(O)c(O)c1)[C@H](O)C2 [(-)-EPICATECHIN] | 4.71 |  |  | 4.80 |  |  |
